Values joined by “and” are separate entries in the source; they are usually repeats but may differ in a detail not shown here. Equal values may be shown once.
Tested on: HEK-293T
Experiment: Multiplex assay against HEK293T
Type: toxicity, cell-based
Details: human, number of replicates 2
In short: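 Cells were classed with CellPathfinder machine-learning gating, first as Hoechst high-intensity objects or normal cells, then (normal cells) as healthy, pyknosed or fragmented nuclei, and finally (pyknosed cells) as mitotic or apoptotic. Staining of live cells at seeding used Hoechst33342, BioTracker Green Microtubule Cytoskeleton Dye, MitoTracker Red and Annexin V Alexa Fluor 680, with imaging on a CQ1 microscope at 37°C and 5% CO2 after compound addition. Tubulin, mitochondrial-mass and membrane-permeability phenotypes are per cents of healthy-nucleus cells.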

[1] = 12 h, 1 µM, compound concentration 1 uM
[2] = 12 h, 10 µM, compound concentration 10 uM
[3] = 24 h, 1 µM, compound concentration 1 uM
[4] = 24 h, 10 µM, compound concentration 10 uM
[5] = 48 h, 1 µM, compound concentration 1 uM
[6] = 48 h, 10 µM, compound concentration 10 uM

CCNc1ccc(-c2nn(-c3ccccc3C)c3c2C(C)Cc2nc(NC(=O)OC)sc2-3)cn1.O=C(O)C(F)(F)F (stereo unspecified)
Population Apoptotic (%) [1]: 69% and 60% | Population Fragmented Nuclei (%) [1]: 4% and 5% | Population Healthy Nuclei (%) [1]: 86% and 81% | Population Hoechst High Intensity Objects (%) [1]: 11% and 12% | Population Membrane Permeable-Phenotype (%) [1]: 2% | Population Mitochondria Different-Phenotype (%) [1]: 45% and 38% | Population Mitotic Cells (%) [1]: 30% and 39% | Population Normal (%) [1]: 88% and 87% | Population Pyknosed Nuclei (%) [1]: 8% and 13% | Population Tubulin-Different-Phenotype (%) [1]: 74% and 65% | Total Cell Count [1]: 430 and 487 | Population Apoptotic (%) [2]: 73% and 72% | Population Fragmented Nuclei (%) [2]: 3% and 4% | Population Healthy Nuclei (%) [2]: 85% and 79% | Population Hoechst High Intensity Objects (%) [2]: 10% | Population Membrane Permeable-Phenotype (%) [2]: 3% | Population Mitochondria Different-Phenotype (%) [2]: 74% and 79% | Population Mitotic Cells (%) [2]: 26% and 27% | Population Normal (%) [2]: 89% | Population Pyknosed Nuclei (%) [2]: 10% and 16% | Population Tubulin-Different-Phenotype (%) [2]: 94% and 96% | Total Cell Count [2]: 308 and 225 | Population Apoptotic (%) [3]: 58% and 82% | Population Fragmented Nuclei (%) [3]: 5% | Population Healthy Nuclei (%) [3]: 82% and 81% | Population Hoechst High Intensity Objects (%) [3]: 26% and 16% | Population Membrane Permeable-Phenotype (%) [3]: 0% | Population Mitochondria Different-Phenotype (%) [3]: 44% and 63% | Population Mitotic Cells (%) [3]: 41% and 17% | Population Normal (%) [3]: 73% and 83% | Population Pyknosed Nuclei (%) [3]: 11% and 12% | Population Tubulin-Different-Phenotype (%) [3]: 72% and 85% | Total Cell Count [3]: 409 and 322 | Population Apoptotic (%) [4]: 54% and 66% | Population Fragmented Nuclei (%) [4]: 6% and 5% | Population Healthy Nuclei (%) [4]: 76% and 74% | Population Hoechst High Intensity Objects (%) [4]: 13% and 16% | Population Membrane Permeable-Phenotype (%) [4]: 1% | Population Mitochondria Different-Phenotype (%) [4]: 86% and 85% | Population Mitotic Cells (%) [4]: 45% and 33% | Population Normal (%) [4]: 86% and 83% | Population Pyknosed Nuclei (%) [4]: 16% and 19% | Population Tubulin-Different-Phenotype (%) [4]: 89% and 95% | Total Cell Count [4]: 234 and 199 | Population Apoptotic (%) [5]: 75% and 85% | Population Fragmented Nuclei (%) [5]: 11% | Population Healthy Nuclei (%) [5]: 69% and 74% | Population Hoechst High Intensity Objects (%) [5]: 28% and 29% | Population Membrane Permeable-Phenotype (%) [5]: 0% | Population Mitochondria Different-Phenotype (%) [5]: 43% and 50% | Population Mitotic Cells (%) [5]: 24% and 14% | Population Normal (%) [5]: 71% and 70% | Population Pyknosed Nuclei (%) [5]: 19% and 14% | Population Tubulin-Different-Phenotype (%) [5]: 75% and 80% | Total Cell Count [5]: 418 and 399 | Population Apoptotic (%) [6]: 73% and 66% | Population Fragmented Nuclei (%) [6]: 5% and 3% | Population Healthy Nuclei (%) [6]: 86% and 81% | Population Hoechst High Intensity Objects (%) [6]: 19% and 13% | Population Membrane Permeable-Phenotype (%) [6]: 2% and 1% | Population Mitochondria Different-Phenotype (%) [6]: 83% and 80% | Population Mitotic Cells (%) [6]: 26% and 33% | Population Normal (%) [6]: 80% and 86% | Population Pyknosed Nuclei (%) [6]: 7% and 15% | Population Tubulin-Different-Phenotype (%) [6]: 89% and 93% | Total Cell Count [6]: 239 and 207

CS(=O)(=O)c1ccc(C(=O)Nc2cc(F)cc(COc3ccc(Br)cc3CN3CC[C@H](O)C3)c2)c(Cl)c1.O=CO
Population Apoptotic (%) [1]: 63% | Population Healthy Nuclei (%) [1]: 81% and 82% | Population Mitotic Cells (%) [1]: 45% and 36% | Population Pyknosed Nuclei (%) [1]: 16% and 13% | Total Cell Count [1]: 543 and 646 | Population Apoptotic (%) [2]: 68% and 69% | Population Healthy Nuclei (%) [2]: 83% and 84% | Population Mitotic Cells (%) [2]: 31% and 30% | Population Pyknosed Nuclei (%) [2]: 13% | Total Cell Count [2]: 462 and 578 | Population Apoptotic (%) [3]: 60% and 50% | Population Healthy Nuclei (%) [3]: 82% | Population Mitotic Cells (%) [3]: 39% and 49% | Total Cell Count [3]: 757 and 913 | Population Apoptotic (%) [4]: 70% | Population Healthy Nuclei (%) [4]: 79% and 83% | Population Mitotic Cells (%) [4]: 29% | Population Pyknosed Nuclei (%) [4]: 17% | Total Cell Count [4]: 505 and 555 | Population Apoptotic (%) [5]: 34% and 23% | Population Healthy Nuclei (%) [5]: 85% | Population Mitotic Cells (%) [5]: 65% and 76% | Population Pyknosed Nuclei (%) [5]: 3% and 4% | Total Cell Count [5]: 1715 and 1868 | Population Apoptotic (%) [6]: 54% and 57% | Population Healthy Nuclei (%) [6]: 85% and 80% | Population Mitotic Cells (%) [6]: 46% and 42% | Population Pyknosed Nuclei (%) [6]: 8% and 10% | Total Cell Count [6]: 633 and 761

Cc1ccc(C(=O)Nc2cc(N3CCN(C)CC3)cc(C(F)(F)F)c2)cc1-n1cc(-c2cnn(C)c2C)nn1.Cl
Population Apoptotic (%) [1]: 57% and 65% | Population Fragmented Nuclei (%) [1]: 4% and 5% | Population Healthy Nuclei (%) [1]: 73% and 76% | Population Hoechst High Intensity Objects (%) [1]: 11% and 9% | Population Membrane Permeable-Phenotype (%) [1]: 5% and 4% | Population Mitochondria Different-Phenotype (%) [1]: 26% and 20% | Population Mitotic Cells (%) [1]: 42% and 35% | Population Normal (%) [1]: 88% and 90% | Population Pyknosed Nuclei (%) [1]: 22% and 17% | Population Tubulin-Different-Phenotype (%) [1]: 74% and 71% | Total Cell Count [1]: 510 and 505 | Population Apoptotic (%) [2]: 61% and 68% | Population Fragmented Nuclei (%) [2]: 2% and 3% | Population Healthy Nuclei (%) [2]: 81% and 82% | Population Hoechst High Intensity Objects (%) [2]: 4% and 5% | Population Membrane Permeable-Phenotype (%) [2]: 8% and 12% | Population Mitochondria Different-Phenotype (%) [2]: 25% and 17% | Population Mitotic Cells (%) [2]: 38% and 31% | Population Normal (%) [2]: 95% and 94% | Population Pyknosed Nuclei (%) [2]: 16% and 14% | Population Tubulin-Different-Phenotype (%) [2]: 88% and 86% | Total Cell Count [2]: 680 and 697 | Population Apoptotic (%) [3]: 70% and 51% | Population Fragmented Nuclei (%) [3]: 8% and 10% | Population Healthy Nuclei (%) [3]: 77% and 76% | Population Hoechst High Intensity Objects (%) [3]: 10% | Population Membrane Permeable-Phenotype (%) [3]: 3% and 2% | Population Mitochondria Different-Phenotype (%) [3]: 16% and 9% | Population Mitotic Cells (%) [3]: 29% and 48% | Population Normal (%) [3]: 89% | Population Pyknosed Nuclei (%) [3]: 14% and 12% | Population Tubulin-Different-Phenotype (%) [3]: 57% and 53% | Total Cell Count [3]: 759 and 691 | Population Apoptotic (%) [4]: 56% and 59% | Population Fragmented Nuclei (%) [4]: 2% and 4% | Population Healthy Nuclei (%) [4]: 83% | Population Hoechst High Intensity Objects (%) [4]: 6% and 9% | Population Membrane Permeable-Phenotype (%) [4]: 8% and 11% | Population Mitochondria Different-Phenotype (%) [4]: 25% and 22% | Population Mitotic Cells (%) [4]: 43% and 40% | Population Normal (%) [4]: 93% and 90% | Population Pyknosed Nuclei (%) [4]: 13% and 12% | Population Tubulin-Different-Phenotype (%) [4]: 88% and 85% | Total Cell Count [4]: 748 and 730 | Population Apoptotic (%) [5]: 35% and 32% | Population Fragmented Nuclei (%) [5]: 13% and 11% | Population Healthy Nuclei (%) [5]: 81% and 84% | Population Hoechst High Intensity Objects (%) [5]: 10% | Population Membrane Permeable-Phenotype (%) [5]: 9% and 6% | Population Mitochondria Different-Phenotype (%) [5]: 1% | Population Mitotic Cells (%) [5]: 64% and 67% | Population Normal (%) [5]: 89% | Population Pyknosed Nuclei (%) [5]: 5% and 4% | Population Tubulin-Different-Phenotype (%) [5]: 23% and 35% | Total Cell Count [5]: 1722 and 1279 | Population Apoptotic (%) [6]: 37% and 52% | Population Fragmented Nuclei (%) [6]: 8% | Population Healthy Nuclei (%) [6]: 83% and 86% | Population Hoechst High Intensity Objects (%) [6]: 5% and 8% | Population Membrane Permeable-Phenotype (%) [6]: 15% and 14% | Population Mitochondria Different-Phenotype (%) [6]: 8% | Population Mitotic Cells (%) [6]: 62% and 47% | Population Normal (%) [6]: 94% and 91% | Population Pyknosed Nuclei (%) [6]: 7% and 5% | Population Tubulin-Different-Phenotype (%) [6]: 79% | Total Cell Count [6]: 1207 and 1093

CCCN(CCc1cccs1)[C@H]1CCc2c(O)cccc2C1 [ROTIGOTINE]
Population Apoptotic (%) [1]: 43% and 35% | Population Fragmented Nuclei (%) [1]: 3% and 1% | Population Healthy Nuclei (%) [1]: 83% and 85% | Population Hoechst High Intensity Objects (%) [1]: 9% and 5% | Population Membrane Permeable-Phenotype (%) [1]: 1% and 2% | Population Mitochondria Different-Phenotype (%) [1]: 13% and 14% | Population Mitotic Cells (%) [1]: 56% and 64% | Population Normal (%) [1]: 90% and 94% | Population Pyknosed Nuclei (%) [1]: 12% | Population Tubulin-Different-Phenotype (%) [1]: 50% and 48% | Total Cell Count [1]: 619 and 758 | Population Apoptotic (%) [2]: 39% and 66% | Population Fragmented Nuclei (%) [2]: 3% and 2% | Population Healthy Nuclei (%) [2]: 88% | Population Hoechst High Intensity Objects (%) [2]: 8% and 5% | Population Membrane Permeable-Phenotype (%) [2]: 4% and 2% | Population Mitochondria Different-Phenotype (%) [2]: 13% and 17% | Population Mitotic Cells (%) [2]: 60% and 33% | Population Normal (%) [2]: 91% and 94% | Population Pyknosed Nuclei (%) [2]: 7% and 8% | Population Tubulin-Different-Phenotype (%) [2]: 66% and 65% | Total Cell Count [2]: 592 and 535 | Population Apoptotic (%) [3]: 20% and 41% | Population Fragmented Nuclei (%) [3]: 6% and 5% | Population Healthy Nuclei (%) [3]: 89% and 88% | Population Hoechst High Intensity Objects (%) [3]: 8% | Population Membrane Permeable-Phenotype (%) [3]: 2% | Population Mitochondria Different-Phenotype (%) [3]: 3% | Population Mitotic Cells (%) [3]: 80% and 58% | Population Normal (%) [3]: 91% | Population Pyknosed Nuclei (%) [3]: 3% and 6% | Population Tubulin-Different-Phenotype (%) [3]: 30% and 32% | Total Cell Count [3]: 1198 and 930 | Population Apoptotic (%) [4]: 25% and 32% | Population Fragmented Nuclei (%) [4]: 5% and 7% | Population Healthy Nuclei (%) [4]: 89% and 86% | Population Hoechst High Intensity Objects (%) [4]: 8% and 9% | Population Membrane Permeable-Phenotype (%) [4]: 2% and 4% | Population Mitochondria Different-Phenotype (%) [4]: 9% and 5% | Population Mitotic Cells (%) [4]: 74% and 67% | Population Normal (%) [4]: 91% and 90% | Population Pyknosed Nuclei (%) [4]: 5% | Population Tubulin-Different-Phenotype (%) [4]: 50% and 47% | Total Cell Count [4]: 859 and 863 | Population Apoptotic (%) [5]: 5% and 13% | Population Fragmented Nuclei (%) [5]: 18% and 11% | Population Healthy Nuclei (%) [5]: 79% and 85% | Population Hoechst High Intensity Objects (%) [5]: 9% and 10% | Population Membrane Permeable-Phenotype (%) [5]: 5% and 3% | Population Mitochondria Different-Phenotype (%) [5]: 0% | Population Mitotic Cells (%) [5]: 94% and 86% | Population Normal (%) [5]: 90% and 89% | Population Pyknosed Nuclei (%) [5]: 2% | Population Tubulin-Different-Phenotype (%) [5]: 11% and 17% | Total Cell Count [5]: 3231 and 2107 | Population Fragmented Nuclei (%) [6]: 22% and 16% | Population Healthy Nuclei (%) [6]: 76% and 81% | Population Hoechst High Intensity Objects (%) [6]: 9% and 8% | Population Membrane Permeable-Phenotype (%) [6]: 7% and 6% | Population Mitochondria Different-Phenotype (%) [6]: 0% and 1% | Population Mitotic Cells (%) [6]: 83% and 95% | Population Normal (%) [6]: 90% and 91% | Population Pyknosed Nuclei (%) [6]: 1% and 2% | Population Tubulin-Different-Phenotype (%) [6]: 22% and 24% | Total Cell Count [6]: 2378 and 2001
